Active and inactive are the calls of the source. No cut-off for these calls is given here.
Columns and labels:
Staphylococcus aureus [1] = assay: Inhibition of Staphylococcus aureus ATCC 6538 fabI expressed in Escherichia coli BL21 (DE3) assessed as oxidation of NADPH to NADP+ using trans-2-octenoyl CoA as substrate incubated for 2 hrs in presence of NADPH by spectrophotometric analysis
Staphylococcus aureus [2] = assay: Antibacterial activity against methicillin-resistant Staphylococcus aureus clinical isolate 16 assessed as bacterial growth inhibition after 24 hrs by CLSI protocol based broth microdilution assay; assay type: functional
In short: (§1)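 Broth dilution MIC against 19 multidrug-resistant clinical S. aureus isolates, each taken from a different specimen type.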

Staphylococcus aureus [3] = assay: Antibacterial activity against methicillin-resistant Staphylococcus aureus clinical isolate 19 assessed as bacterial growth inhibition after 24 hrs by CLSI protocol based broth microdilution assay; assay type: functional; in short: as §1
Staphylococcus aureus [4] = assay: Antibiofilm activity against methicillin-resistant Staphylococcus aureus ATCC 43300 assessed as reduction in biofilm biomass up to 1 mg/L after 24 hrs by scanning electronic microscopic imaging analysis; assay type: functional, organism-based; conditions: dose mg/L <=1, time 24.0 hrs
In short: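 Scanning electron microscopy of 24 h MRSA ATCC 43300 biofilm, untreated or grown with stepwise increasing compound concentrations.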

Staphylococcus aureus [5] = assay: Antibiofilm activity against methicillin-resistant Staphylococcus aureus ATCC 43300 assessed as inhibition of biofilm at 0.5 to 2 mg/L after 24 hrs by MTT assay; assay type: functional, organism-based; conditions: dose mg/L 0.5-2, time 24.0 hrs
In short: (§2)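 Biofilm growth of MRSA ATCC 43300 measured in the presence of compound in cultivation plates, with a DMSO control. Significance of control vs treated is given at p < 0.05, 0.01 and 0.001.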

Staphylococcus aureus [6] = assay: Antibacterial activity against methicillin-resistant Staphylococcus aureus clinical isolate 7 assessed as bacterial growth inhibition after 24 hrs by CLSI protocol based broth microdilution assay; assay type: functional; in short: as §1
Staphylococcus aureus [7] = assay: Antibiofilm activity against methicillin-resistant Staphylococcus aureus clinical isolate 4 assessed as disruption of preformed biofilm up to 2 mg/L after 24 hrs by MTT assay; assay type: functional, organism-based; conditions: dose mg/L <=2, time 24.0 hrs
In short: (§3)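 Biofilms of clinical MRSA isolates that form biofilm in culture were preformed for 24 h and then exposed to compound to measure disruption. Significance of control vs treated is given at p < 0.05, 0.01 and 0.001.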

Staphylococcus aureus [8] = assay: Antibacterial activity against methicillin-resistant Staphylococcus aureus clinical isolate 4 assessed as bacterial growth inhibition after 24 hrs by CLSI protocol based broth microdilution assay; assay type: functional; in short: as §1
Staphylococcus aureus [9] = assay: Antibiofilm activity against methicillin-resistant Staphylococcus aureus clinical isolate 5 assessed as disruption of preformed biofilm up to 2 mg/L after 24 hrs by MTT assay; assay type: functional, organism-based; conditions: dose mg/L <=2, time 24.0 hrs; in short: as §3
Staphylococcus aureus [10] = assay: Antibiofilm activity against methicillin-resistant Staphylococcus aureus clinical isolate 6 assessed as disruption of preformed biofilm up to 2 mg/L after 24 hrs by MTT assay; assay type: functional, organism-based; conditions: dose mg/L <=2, time 24.0 hrs; in short: as §3
Staphylococcus aureus [11] = assay: Binding affinity to Staphylococcus aureus ATCC 6538 fabI expressed in Escherichia coli BL21 (DE3) assessed as tetramer transition of partial dimer resulting in peak shift at 1:10:10 ratio incubated for overnight in presence of NADP+ by analytical size exclusion chromatography; conditions: time 12.0 hrs
Staphylococcus aureus [12] = assay: Antibacterial activity against methicillin-resistant Staphylococcus aureus clinical isolate 13 assessed as bacterial growth inhibition after 24 hrs by CLSI protocol based broth microdilution assay; assay type: functional; in short: as §1
Staphylococcus aureus [13] = assay: Antibiofilm activity against methicillin-resistant Staphylococcus aureus clinical isolate 18 assessed as disruption of preformed biofilm up to 2 mg/L after 24 hrs by MTT assay; assay type: functional, organism-based; conditions: dose mg/L <=2, time 24.0 hrs; in short: as §3
L02 = assay: Cytotoxicity against human L02 cells assessed as reduction in cell viability at 80 mg/L after 24 hrs by MTT assay relative to control; assay type: cell-based; conditions: l02, 24 h, at 80 µg/mL
Staphylococcus aureus [14] = assay: Antibiofilm activity against methicillin-resistant Staphylococcus aureus clinical isolate 2 assessed as disruption of preformed biofilm up to 2 mg/L after 24 hrs by MTT assay; assay type: functional, organism-based; conditions: dose mg/L <=2, time 24.0 hrs; in short: as §3
Staphylococcus aureus [15] = assay: Antibacterial activity against methicillin-resistant Staphylococcus aureus clinical isolate 14 assessed as bacterial growth inhibition after 24 hrs by CLSI protocol based broth microdilution assay; assay type: functional; in short: as §1
Staphylococcus aureus [16] = assay: Antibacterial activity against methicillin-resistant Staphylococcus aureus clinical isolate 9 assessed as bacterial growth inhibition after 24 hrs by CLSI protocol based broth microdilution assay; assay type: functional; in short: as §1
Staphylococcus aureus [17] = assay: Antibiofilm activity against methicillin-resistant Staphylococcus aureus clinical isolate 11 assessed as disruption of preformed biofilm up to 2 mg/L after 24 hrs by MTT assay; assay type: functional, organism-based; conditions: dose mg/L <=2, time 24.0 hrs; in short: as §3
Staphylococcus aureus [18] = assay: Antibacterial activity against methicillin-resistant Staphylococcus aureus clinical isolate 10 assessed as bacterial growth inhibition after 24 hrs by CLSI protocol based broth microdilution assay; assay type: functional; in short: as §1
Bacillus cereus = assay: Antibacterial activity against Bacillus cereus assessed as bacterial growth inhibition after 24 hrs by CLSI protocol based broth microdilution assay; assay type: functional
Candida tropicalis = assay: Antifungal activity against Candida tropicalis assessed as fungal growth inhibition after 24 hrs by CLSI protocol based broth microdilution assay; assay type: functional
Staphylococcus aureus [19] = assay: Antibacterial activity against methicillin-resistant Staphylococcus aureus clinical isolate 8 assessed as bacterial growth inhibition after 24 hrs by CLSI protocol based broth microdilution assay; assay type: functional; in short: as §1
Staphylococcus aureus [20] = assay: Antibacterial activity against methicillin-resistant Staphylococcus aureus clinical isolate 6 assessed as bacterial growth inhibition after 24 hrs by CLSI protocol based broth microdilution assay; assay type: functional; in short: as §1
Staphylococcus aureus [21] = assay: Antibacterial activity against Staphylococcus aureus assessed as bacterial growth inhibition after 24 hrs by CLSI protocol based broth microdilution assay; assay type: functional
Staphylococcus aureus [22] = assay: Antibacterial activity against methicillin-resistant Staphylococcus aureus clinical isolate 2 assessed as bacterial growth inhibition after 24 hrs by CLSI protocol based broth microdilution assay; assay type: functional; in short: as §1
GES1 = assay: Cytotoxicity against human GES1 cells assessed as reduction in cell viability at 80 mg/L after 24 hrs by MTT assay relative to control; assay type: cell-based; conditions: ges1, 24 h, at 80 µg/mL
Staphylococcus aureus [23] = assay: Antibacterial activity against methicillin-resistant Staphylococcus aureus clinical isolate 3 assessed as bacterial growth inhibition after 24 hrs by CLSI protocol based broth microdilution assay; assay type: functional; in short: as §1
Staphylococcus aureus [24] = assay: Antibacterial activity against methicillin-resistant Staphylococcus aureus clinical isolate 11 assessed as bacterial growth inhibition after 24 hrs by CLSI protocol based broth microdilution assay; assay type: functional; in short: as §1
Staphylococcus aureus [25] = assay: Antibacterial activity against methicillin-resistant Staphylococcus aureus clinical isolate 1 assessed as bacterial growth inhibition after 24 hrs by CLSI protocol based broth microdilution assay; assay type: functional; in short: as §1
Staphylococcus aureus [26] = assay: Antibiofilm activity against methicillin-resistant Staphylococcus aureus clinical isolate 12 assessed as disruption of preformed biofilm up to 2 mg/L after 24 hrs by MTT assay; assay type: functional, organism-based; conditions: dose mg/L <=2, time 24.0 hrs; in short: as §3
Candida albicans = assay: Antifungal activity against Candida albicans assessed as fungal growth inhibition after 24 hrs by CLSI protocol based broth microdilution assay; assay type: functional
Staphylococcus aureus [27] = assay: Antibiofilm activity against methicillin-resistant Staphylococcus aureus clinical isolate 16 assessed as disruption of preformed biofilm up to 2 mg/L after 24 hrs by MTT assay; assay type: functional, organism-based; conditions: dose mg/L <=2, time 24.0 hrs; in short: as §3
Staphylococcus aureus [28] = assay: Antibiofilm activity against methicillin-resistant Staphylococcus aureus clinical isolate 3 assessed as disruption of preformed biofilm up to 2 mg/L after 24 hrs by MTT assay; assay type: functional, organism-based; conditions: dose mg/L <=2, time 24.0 hrs; in short: as §3
Staphylococcus aureus [29] = assay: Antibacterial activity against methicillin-resistant Staphylococcus aureus clinical isolate 12 assessed as bacterial growth inhibition after 24 hrs by CLSI protocol based broth microdilution assay; assay type: functional; in short: as §1
Enterococcus faecium = assay: Antibacterial activity against Enterococcus faecium assessed as bacterial growth inhibition after 24 hrs by CLSI protocol based broth microdilution assay; assay type: functional
Staphylococcus aureus [30] = assay: Antibacterial activity against methicillin-resistant Staphylococcus aureus clinical isolate 5 assessed as bacterial growth inhibition after 24 hrs by CLSI protocol based broth microdilution assay; assay type: functional; in short: as §1
Staphylococcus aureus [31] = assay: Antibacterial activity against methicillin-resistant Staphylococcus aureus clinical isolate 18 assessed as bacterial growth inhibition after 24 hrs by CLSI protocol based broth microdilution assay; assay type: functional; in short: as §1
Escherichia coli = assay: Antibacterial activity against Escherichia coli assessed as bacterial growth inhibition after 24 hrs by CLSI protocol based broth microdilution assay; assay type: functional
Pseudomonas aeruginosa = assay: Antibacterial activity against Pseudomonas aeruginosa assessed as bacterial growth inhibition after 24 hrs by CLSI protocol based broth microdilution assay; assay type: functional
Staphylococcus aureus [32] = assay: Antibiofilm activity against methicillin-resistant Staphylococcus aureus clinical isolate 17 assessed as disruption of preformed biofilm up to 2 mg/L after 24 hrs by MTT assay; assay type: functional, organism-based; conditions: dose mg/L <=2, time 24.0 hrs; in short: as §3
Staphylococcus aureus [33] = assay: Antibacterial activity against methicillin-resistant Staphylococcus aureus clinical isolate 17 assessed as bacterial growth inhibition after 24 hrs by CLSI protocol based broth microdilution assay; assay type: functional; in short: as §1
Staphylococcus aureus [34] = assay: Antibacterial activity against methicillin-resistant Staphylococcus aureus clinical isolate 15 assessed as bacterial growth inhibition after 24 hrs by CLSI protocol based broth microdilution assay; assay type: functional; in short: as §1
Staphylococcus aureus [35] = assay: Antibiofilm activity against methicillin-resistant Staphylococcus aureus ATCC 43300 assessed as reduction in biofilm biomass at 0.5 to 4 mg/L after 24 hrs by MTT assay; assay type: functional, organism-based; conditions: dose mg/L 0.5-4, time 24.0 hrs; in short: as §2

Oc1c(Br)cc(Cl)cc1CNc1cc(C(F)(F)F)ccc1Cl
inhibition (Staphylococcus aureus [1]): Active
MIC (Staphylococcus aureus [2]): ≤ 1 µg/mL
MIC (Staphylococcus aureus [3]): ≤ 1 µg/mL
inhibition (Staphylococcus aureus [4]): Active
inhibition (Staphylococcus aureus [5]): Active
MIC (Staphylococcus aureus [6]): ≤ 1 µg/mL
Activity (Staphylococcus aureus [7]): Active
MIC (Staphylococcus aureus [8]): ≤ 1 µg/mL
Activity (Staphylococcus aureus [9]): Active
Activity (Staphylococcus aureus [10]): Active
Activity (Staphylococcus aureus [11]): Active
MIC (Staphylococcus aureus [12]): ≤ 1 µg/mL
Activity (Staphylococcus aureus [13]): Active
Activity (L02): 50%
Activity (Staphylococcus aureus [14]): Active
MIC (Staphylococcus aureus [15]): ≤ 1 µg/mL
MIC (Staphylococcus aureus [16]): ≤ 1 µg/mL
Activity (Staphylococcus aureus [17]): Active
MIC (Staphylococcus aureus [18]): ≤ 1 µg/mL
MIC (Bacillus cereus): ≤ 2 µg/mL
MIC (Candida tropicalis): ≥ 64 µg/mL
MIC (Staphylococcus aureus [19]): ≤ 1 µg/mL
MIC (Staphylococcus aureus [20]): ≤ 1 µg/mL
MIC (Staphylococcus aureus [21]): ≤ 2 µg/mL
MIC (Staphylococcus aureus [22]): ≤ 1 µg/mL
Activity (GES1): 50%
MIC (Staphylococcus aureus [23]): ≤ 1 µg/mL
MIC (Staphylococcus aureus [24]): ≤ 1 µg/mL
MIC (Staphylococcus aureus [25]): ≤ 1 µg/mL
Activity (Staphylococcus aureus [26]): Active
MIC (Candida albicans): ≥ 64 µg/mL
Activity (Staphylococcus aureus [27]): Active
Activity (Staphylococcus aureus [28]): Active
MIC (Staphylococcus aureus [29]): ≤ 1 µg/mL
MIC (Enterococcus faecium): ≤ 2 µg/mL
MIC (Staphylococcus aureus [30]): ≤ 1 µg/mL
MIC (Staphylococcus aureus [31]): ≤ 1 µg/mL
MIC (Escherichia coli): ≥ 64 µg/mL
MIC (Pseudomonas aeruginosa): ≥ 64 µg/mL
Activity (Staphylococcus aureus [32]): Active
MIC (Staphylococcus aureus [33]): ≤ 1 µg/mL
MIC (Staphylococcus aureus [34]): ≤ 1 µg/mL
Activity (Staphylococcus aureus [35]): Active
